# How the values were obtained:
# Type in all cases: functional, cell-based
# B16 = experiment: Cytotoxicity against mouse B16 cells after 72 hrs by MTT assay; conditions: B16, 72 h
# Procedure, shortened: (§1)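 72-h MTT assay on murine cell lines (B16 melanoma, L1210 leukemia) grown in culture. IC50 is the compound concentration needed to reduce the cell population by 50% relative to an untreated control.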
# L1210 = experiment: Cytotoxicity against mouse L1210 cells after 72 hrs by MTT assay; conditions: L1210, 72 h; procedure, shortened: as §1
# A10 = experiment: Reduction of cellular microtubules in interphase rat A10 cells
# Procedure, shortened: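 Interphase cellular microtubules scored in A-10 aortic smooth muscle cells after exposure to compound. EC50 is the effective concentration that causes 50% loss of cellular microtubules.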
EC50 (A10) [µM],Compound,IC50 (B16) [µM],IC50 (L1210) [µM]
–,COc1ccc(C2C=C(c3cc(OC)c(OC)c(OC)c3)NC(=S)N2)cc1OC (stereo unspecified),> 100,56.3
–,COc1ccc(OC)c(C2C=C(c3cc(OC)c(OC)c(OC)c3)NC(=S)N2)c1 (stereo unspecified),36,32
–,COc1ccc(C2C=C(c3cc(OC)c(OC)c(OC)c3)NC(=S)N2)cc1[N+](=O)[O-] (stereo unspecified),> 100,> 100
–,COc1cc(C2=CC(c3ccc(Cl)cc3)NC(=S)N2)cc(OC)c1OC (stereo unspecified),55.5,48.3
–,COc1cc(C2=CC(c3cc(OC)c(OC)c(OC)c3)NC(=S)N2)cc(OC)c1OC (stereo unspecified),> 100,> 100
–,COc1cc(OC)c(C2C=C(c3cc(OC)c(OC)c(OC)c3)NC(=S)N2)c(OC)c1 (stereo unspecified),6.3,5.7
2.9,COc1cc(OC)c(C2C=C(c3cc(OC)ccc3OC)NC(=S)N2)c(OC)c1 (stereo unspecified),6.1,0.4
–,COc1ccc(OC)c(C2=CC(c3ccc(OC)c([N+](=O)[O-])c3)NC(=S)N2)c1 (stereo unspecified),42,2.2
–,COc1cccc(C2C=C(c3cc(OC)c(OC)c(OC)c3)NC(=S)N2)c1 (stereo unspecified),59.5,> 100
4.4,COc1ccc(C2C=C(c3cc(OC)c(OC)c(OC)c3)NC(=S)N2)cc1O (stereo unspecified),6,0.5
–,COc1cc(C2=CC(c3ccc([N+](=O)[O-])cc3)NC(=S)N2)cc(OC)c1OC (stereo unspecified),> 100,> 100
–,COc1ccc(/C=C\c2cc(OC)c(OC)c(OC)c2)cc1O [COMBRETASTATIN A4],0.003,0.002
